Structures are written as SMILES. Calls of active or inactive are those of the source. No cut-off for these calls is given here.

Here are results for six compounds from ChEMBL document CHEMBL4346668, “Novel multitarget inhibitors with antiangiogenic and immunomodulator properties” (Eur J Med Chem, 2019).

In one assay the test system is HEK293. The assay is described as follows: Antiproliferative activity against HEK293 cells incubated for 2 days by MTT assay. It is filed as cell-based. The following applies: Homo sapiens, HEK293, 48 h. A digest of the protocol:
(§1)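 MTT assay. Cells seeded at 3 × 10³/well (HeLa, A549, HMEC-1, HEK-293) or 5 × 10³/well (HT-29, MCF-7) in their growth media with serial compound dilutions from 10 mM DMSO stocks. Incubated 2 days at 37 °C, 5% CO₂, then MTT added for 3 h and formazan dissolved in DMSO. A540 read and viability expressed versus untreated cells. IC₅₀ determined graphically; three independent experiments.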

Assay [1] concerns the target Programmed cell death 1 ligand 1 (Homo sapiens) (UniProt Q9NZQ7). The assay is described as follows: Binding affinity to PDL1 (unknown origin) assessed as change in melting temperature at 100 uM by fluorescence based real time RT-PCR analysis.
In assay [2] the test system is A549. As to the kind of experiment: Immunomodulatory activity in human A549 cells assessed as reduction in c-Myc expression level at 100 uM incubated for 24 hrs by ELISA relative to control. The format is functional. Also noted: scale not given: the % may be the effect or the level left. The essentials: (§2)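 A549 cells (3·10⁵/well) treated 24 h with compound; final concentration 100 µM for some compounds and 15 µM for others per table footnote. Lysates protein-normalized by Bradford, and PD-L1 and c-Myc quantified by commercial ELISA kits as % of DMSO-treated cells. Mean ± SD of three experiments.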
On the technique in general: In an ELISA, binding on a coated surface is turned into a signal by an enzyme label.

In assay [3] the test system is HT-29. As to the kind of experiment: Antiproliferative activity against human HT-29 cells at 200 uM incubated for 24 hrs in presence of Jurkat T cells by trypan blue staining based Neubauer chamber method relative to control. The format is functional. A digest of the protocol: (§3)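 Co-culture of 5 × 10⁴ tumor cells/well with 2 × 10⁵ PD-1-expressing Jurkat T cells in 1.5 mL, treated 24 h with compound at 200 µM. Supernatant discarded; tumor cells trypsinized, stained with trypan blue and living cells counted in a Neubauer chamber. Proliferation inhibition (%) attributable to Jurkat presence reported; representative of three experiments.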

Assay [4] concerns the target Vascular endothelial growth factor receptor 2 (Homo sapiens) (UniProt P35968).
The test system of assay [5] is HMEC-1. The assay is described as follows: Effect on VEGFR2 in HMEC1 cells assessed as total VEGFR2 level at 100 uM incubated for 24 hrs by flow cytometric analysis relative to control. The format is functional, Homo sapiens. The essentials:
(§4)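 HMEC-1 cells exposed 24 h to compound at 100 µM. Membrane VEGFR-2 measured on fixed cells stained with Alexa Fluor 647 anti-CD309; total VEGFR-2 measured after Triton X-100 permeabilization before fixation. Read by flow cytometry as % of DMSO control.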

For the next assay, the system named is HeLa. The assay is described as follows: Antiproliferative activity against human HeLa cells incubated for 2 days by MTT assay. To be noted: 48 h. The format is functional, cell-based. The essentials:
as §1
Background: Tetrazolium assays rely on reduction of a dye to a coloured formazan, in cell work by metabolically active cells.

Assay [6] deals with HMEC-1. As to the kind of experiment: Antiproliferative activity against HMEC1 cells incubated for 2 days by MTT assay. It is filed as cell-based. To be noted: Homo sapiens, HMEC-1, 48 h. A digest of the protocol:
as §1

Assay [7] has as its system HMEC-1. The assay is described as follows: Effect on VEGFR2 in HMEC1 cells assessed as membrane VEGFR2 level at 100 uM incubated for 24 hrs by flow cytometric analysis relative to control. It is filed as functional, Homo sapiens. The essentials:
as §4
Background: A flow cytometer gives signals particle by particle.

For assay [8], the system named is A549. As to the kind of experiment: Immunomodulatory activity in human A549 cells assessed as reduction in PD-L1 expression level at 100 uM incubated for 24 hrs by ELISA relative to control. On the set-up: scale not given: the % may be the effect or the level left. It is filed as functional. The essentials: as §2
Another assay has as its system MCF7. As to the kind of experiment: Antiproliferative activity against human MCF7 cells incubated for 2 days by MTT assay. The format is functional, cell-based. To be noted: MCF7, 48 h. A digest of the protocol: as §1
Assay [9] relates to A549. As to the kind of experiment: Antiproliferative activity against human A549 cells incubated for 2 days by MTT assay. To be noted: A549, 48 h. The format is functional, cell-based. A digest of the protocol:
as §1

Assay [10] concerns A549. The assay is described as follows: Antiproliferative activity against human A549 cells at 200 uM incubated for 24 hrs in presence of Jurkat T cells by trypan blue staining based Neubauer chamber method relative to control. It is filed as functional. A digest of the protocol: as §3
Assay [11] deals with HT-29. As to the kind of experiment: Antiproliferative activity against human HT-29 cells incubated for 2 days by MTT assay. To be noted: HT-29, 48 h. It is filed as functional, cell-based. A digest of the protocol: as §1
Assay [12] relates to HMEC-1. The assay is described as follows: Antiangiogenic activity against HMEC1 cells assessed as inhibition of tube formation incubated for 20 hrs by matrigel based tube formation assay. The format is functional, Homo sapiens. The essentials: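 HMEC-1 cells in EGM-2MV medium seeded at 2 x 10⁴ cells/well on Matrigel (10 mg/mL, gelled 30 min at 37°C) and attached for 30 min. Compounds were added at different concentrations and tube formation was assessed after 20 h at 37°C. The minimum concentration at which inhibition began was reported. Data representative of three experiments.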

The test system of assay [13] is A549. The assay is described as follows: Effect on VEGFR2 in human A549 cells assessed as total VEGFR2 level at 100 uM incubated for 24 hrs by flow cytometric analysis relative to control. It is filed as functional.
Assay [14] has as its system A549. As to the kind of experiment: Effect on VEGFR2 in human A549 cells assessed as membrane VEGFR2 level at 100 uM incubated for 24 hrs by flow cytometric analysis relative to control. It is filed as functional. The essentials:
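A549 cells exposed 24 h to compound at 100 µM. Membrane VEGFR-2 stained on fixed cells with Alexa Fluor 647 anti-VEGFR-2; Triton X-100 permeabilization before fixation used for total VEGFR-2. Flow cytometry, % of DMSO control; mean ± SD of three experiments.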

The subject of assay [15] is A549. As to the kind of experiment: Immunomodulatory activity in human A549 cells assessed as inhibition of c-Myc level at 100 uM incubated for 24 hrs by confocal laser scanning microscopic method. It is filed as functional, cell-based. A digest of the protocol: (§5)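 A549 cells on cover glass treated 24 h at 100 µM, permeabilized with PEM-Triton X-100 0.5% and fixed in 3.7% formaldehyde. Direct immunostaining 2 h at 37°C in darkness with anti-PD-L1-AlexaFluor647 (excitation 650, emission 665 nm) and anti-c-Myc-FITC (excitation 488, emission 496–535 nm). Confocal microscopy, 63x oil objective.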

Assay [16] has as its system A549. The assay is described as follows: Immunomodulatory activity in human A549 cells assessed as inhibition of PD-L1 level at 100 uM incubated for 24 hrs by confocal laser scanning microscopic method. The format is functional, cell-based. A digest of the protocol: as §5
Assay [17] has as its system A549. The assay is described as follows: Induction of apoptosis in human A549 cells assessed as apoptotic cells at 100 uM incubated for 24 hrs by FITC-Annexin V staining based flow cytometric analysis (reference value: 20%). The format is functional.
For assay [18], the system named is HMEC-1. As to the kind of experiment: Effect on VEGFR2 in HMEC1 cells assessed as total VEGFR2 level at 10 uM incubated for 24 hrs by flow cytometric analysis relative to control. It is filed as functional, Homo sapiens. A digest of the protocol:
(§6)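 HMEC-1 cells exposed 24 h to compound. Membrane VEGFR-2 measured on fixed cells stained with Alexa Fluor 647 anti-CD309; total VEGFR-2 measured on lysates or permeabilized cells. Read by flow cytometry as % of DMSO control; mean ± SD of three experiments.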

Assay [19] deals with A549. As to the kind of experiment: Effect on VEGFR2 in human A549 cells assessed as total VEGFR2 level at 10 uM incubated for 24 hrs by flow cytometric analysis relative to control. The format is functional.
Assay [20] concerns A549. As to the kind of experiment: Effect on VEGFR2 in human A549 cells assessed as membrane VEGFR2 level at 10 uM incubated for 24 hrs by flow cytometric analysis relative to control. It is filed as functional. The essentials:
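A549 cells incubated 24 h with compound at 10 µM. Membrane VEGFR-2 (fixed cells) and total VEGFR-2 (permeabilized or lysate) stained with Alexa Fluor 647 anti-CD309 and quantified by flow cytometry relative to DMSO control; mean ± SD of three experiments.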

Assay [21] relates to HMEC-1. The assay is described as follows: Effect on VEGFR2 in HMEC1 cells assessed as membrane VEGFR2 level at 10 uM incubated for 24 hrs by flow cytometric analysis relative to control. The format is functional, Homo sapiens. A digest of the protocol:
as §6

Chain of Vascular endothelial growth factor receptor 2 (Homo sapiens) (P35968 whole entry): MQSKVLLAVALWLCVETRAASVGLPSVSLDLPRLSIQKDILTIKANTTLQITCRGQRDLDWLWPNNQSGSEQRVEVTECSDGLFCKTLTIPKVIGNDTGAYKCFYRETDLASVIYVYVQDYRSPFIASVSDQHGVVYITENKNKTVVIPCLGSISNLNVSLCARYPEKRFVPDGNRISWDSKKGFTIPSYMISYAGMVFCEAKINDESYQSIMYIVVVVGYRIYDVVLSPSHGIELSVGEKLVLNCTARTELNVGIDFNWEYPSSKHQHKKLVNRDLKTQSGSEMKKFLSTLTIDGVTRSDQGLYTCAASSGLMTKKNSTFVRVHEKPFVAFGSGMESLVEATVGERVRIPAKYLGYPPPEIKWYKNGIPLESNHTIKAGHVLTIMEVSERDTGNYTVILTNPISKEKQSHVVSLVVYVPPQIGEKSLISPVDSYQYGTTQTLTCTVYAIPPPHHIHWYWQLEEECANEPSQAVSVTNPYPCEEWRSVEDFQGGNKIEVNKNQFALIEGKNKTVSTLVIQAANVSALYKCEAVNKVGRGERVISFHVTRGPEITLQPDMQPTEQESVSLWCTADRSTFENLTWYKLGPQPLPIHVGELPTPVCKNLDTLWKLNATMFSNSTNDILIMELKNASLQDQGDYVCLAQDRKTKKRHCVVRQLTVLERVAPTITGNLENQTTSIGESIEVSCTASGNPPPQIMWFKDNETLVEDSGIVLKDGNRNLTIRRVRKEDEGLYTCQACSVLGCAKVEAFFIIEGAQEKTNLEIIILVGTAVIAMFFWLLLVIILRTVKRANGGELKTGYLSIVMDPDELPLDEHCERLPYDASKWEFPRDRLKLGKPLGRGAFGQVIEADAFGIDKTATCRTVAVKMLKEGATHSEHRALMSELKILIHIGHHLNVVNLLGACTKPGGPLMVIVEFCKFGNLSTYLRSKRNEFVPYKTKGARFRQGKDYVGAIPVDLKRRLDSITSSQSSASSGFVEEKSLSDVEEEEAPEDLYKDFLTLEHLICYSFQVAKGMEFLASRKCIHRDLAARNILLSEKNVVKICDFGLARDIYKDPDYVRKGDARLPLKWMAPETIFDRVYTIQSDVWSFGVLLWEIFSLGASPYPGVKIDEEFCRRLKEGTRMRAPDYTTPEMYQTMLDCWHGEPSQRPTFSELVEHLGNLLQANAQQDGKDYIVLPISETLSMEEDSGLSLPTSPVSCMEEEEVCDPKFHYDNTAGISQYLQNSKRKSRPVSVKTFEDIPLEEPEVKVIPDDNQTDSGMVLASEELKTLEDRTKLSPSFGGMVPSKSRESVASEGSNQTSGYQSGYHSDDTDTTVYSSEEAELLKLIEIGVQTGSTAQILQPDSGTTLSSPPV
Chain of Programmed cell death 1 ligand 1 (Homo sapiens) (Q9NZQ7 whole entry): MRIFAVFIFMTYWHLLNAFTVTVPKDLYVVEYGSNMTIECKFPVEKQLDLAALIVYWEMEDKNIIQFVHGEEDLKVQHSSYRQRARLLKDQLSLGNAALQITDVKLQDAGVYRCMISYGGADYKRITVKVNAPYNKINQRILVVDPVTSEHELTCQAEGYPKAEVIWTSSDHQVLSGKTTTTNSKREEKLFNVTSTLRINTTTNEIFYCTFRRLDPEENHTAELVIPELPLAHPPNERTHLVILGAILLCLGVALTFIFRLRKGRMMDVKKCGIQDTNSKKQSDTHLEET

Regarding `COc1ccc(Cc2cn(CCNC(=O)Nc3ccc(C)cc3)nn2)cc1`, the concentration for half-maximal inhibition (IC50) with HEK293, in the assay on HeLa, in the assay on HMEC-1 [6], in the assay on MCF7, with A549 [9] and in the assay with HT-29 [11] was above 200 µM throughout. Besides, the ΔTm (in general, the change in melting temperature against a reference sample) in assay [1] is 3.09 °C; in assay [4] it was 3.68 °C. The Activity in the assay on A549 [2] is 70%; in the assay on HT-29 [3] it was 22%; in the assay with HMEC-1 [5], 90%; in the assay on HMEC-1 [7] it was 97%; in the assay with A549 [8], 66%; with A549 [10] it was 6%.
As to `COc1ccc(Cc2cn(CCNC(=O)Nc3cccc(Cl)c3)nn2)cc1`, the IC50 in the assay on HEK293, in the assay with HeLa, with HMEC-1 [6], in the assay on MCF7, with A549 [9] and in the assay on HT-29 [11] was above 200 µM in each case. The ΔTm is 1.89 °C in assay [1] and 7.34 °C in assay [4]. Moreover, the Activity in the assay with A549 [2] is on record as 60%; with HT-29 [3], 76%; with HMEC-1 [5] it was 81%; in the assay with HMEC-1 [7], 74%; with A549 [8], 70%; in the assay on A549 [13], 86%. The Activity in the assay on A549 [14] was determined as 95%; in the assay with A549 [10], 49%. Further, in the assay on HMEC-1 [12], the MAC came out at 50 µM.
For `COc1ccc(Cc2cn(CCNC(=O)Nc3ccc(Cl)cc3)nn2)cc1`, the IC50 in the assay with HEK293, in the assay with HeLa, in the assay on HMEC-1 [6], with MCF7, in the assay on A549 [9] and in the assay with HT-29 [11] was above 200 µM throughout. Further, the ΔTm in assay [1] is 1.93 °C; in assay [4], 5.09 °C. In addition, the Activity in the assay on A549 [2] amounted to 73%; with HT-29 [3] it was 84%; with HMEC-1 [5], 102%; in the assay with HMEC-1 [7] it was 90%; with A549 [8] it was 69%; in the assay with A549 [10], 16%. For the same compound, the MAC in the assay on HMEC-1 [12] stood at 400 µM.
With `Cc1c(COc2ccc(CN3CCCCC3C(=O)O)cc2Br)cccc1-c1ccccc1` (centres undefined), the IC50 (commonly the concentration that gives 50% inhibition) with HEK293 was 60 µM; in the assay with HeLa it was above 100 µM; in the assay with MCF7, 20 µM; with A549 [9] it was 6 µM; in the assay on HT-29 [11], 19 µM. For the same compound, in assay [1], the ΔTm was found to be 3.68 °C. The Activity in the assay with A549 [2] is recorded as 60%; in the assay on HT-29 [3], 53%; in the assay on A549 [8], 68%; with A549 [10] it was 55%. Further, the result in the assay on A549 [15] and in the assay on A549 [16] was Active.
With `COc1ccc(/C=C/c2cccc(NC(=O)Nc3ccccc3Cl)c2)cc1`, the IC50 was 57 µM in the assay on HEK293; above 100 µM with HeLa; above 100 µM in the assay on HMEC-1 [6]; above 100 µM with MCF7; 61 µM in the assay with A549 [9]; 47 µM with HT-29 [11]. The Activity in the assay on A549 [17] amounted to 42%; in the assay with HMEC-1 [18], 121%; in the assay with A549 [19] it was 42%; with A549 [8] it was 74%; in the assay with A549 [20], 109%; in the assay on HMEC-1 [21], 76%. The ΔTm in assay [1] worked out at 5.09 °C; in [4], 10.2 °C. In addition, the MAC in the assay on HMEC-1 [12] worked out at 10 µM.
As to `CNC(=O)c1cc(Oc2ccc(NC(=O)Nc3ccc(Cl)c(C(F)(F)F)c3)cc2)ccn1` [SORAFENIB], the half-inhibitory concentration (IC50) with HEK293 amounted to 5 µM; in the assay on HeLa, 6.1 µM; with HMEC-1 [6], 34 µM; in the assay with MCF7, 14 µM; with A549 [9], 27 µM; in the assay with HT-29 [11] it was 17 µM. The Activity in the assay with A549 [17] was determined as 48%; in the assay on HMEC-1 [18] it was 64%; with HMEC-1 [5], 64%; in the assay on HMEC-1 [7], 46%; with A549 [19] it was 85%; with A549 [13], 85%. Also, the values for the Activity in the assay on A549 [20], with A549 [14] and in the assay with HMEC-1 [21] were 92%, 92% and 46%, respectively. In the assay on HMEC-1 [12], the MAC is 10 µM.
